Measured values as given in ChEMBL document CHEMBL4020814, “Synthesis, Binding Mode, and Antihyperglycemic Activity of Potent and Selective (5-Imidazol-2-yl-4-phenylpyrimidin-2-yl)[2-(2-pyridylamino)ethyl]amine Inhibitors of Glycogen Synthase Kinase 3” (J Med Chem, 2017).

How the values were obtained:
[1] = Inhibition of human GSK3 using biotin-CREB peptide substrate after 1 hr by scintillation counting method
[2] = Inhibition of GSK3 expressed in CHO-IR cells expressing human insulin receptor assessed as glycogen synthase activation after 30 mins by filter paper assay; format: cell-based, Cavia porcellus
Rattus norvegicus = test: Antidiabetic activity in diabetic ZDF fa/fa rat assessed as reduction in plasma glucose AUC at 8 mg/kg administered 4.5 and 0.5 hrs prior to oral glucose challenge by oral glucose tolerance test; format: functional; design: scale not given: the % may be the effect or the level left
Procedure, shortened: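 Obese 10-week-old ZDF (fa/fa) rats, n = 8/group, fasted overnight, given 8 mg/kg orally at 4.5 and 0.5 h before oral glucose challenge. Efficacy is the percent reduction in plasma glucose AUC versus untreated animals. Formulations were 15% captisol, 1% CMC or water with pH adjusted.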

[3] = Oral bioavailability in diabetic ZDF fa/fa rat at 8 mg/kg administered 4.5 and 0.5 hrs prior to oral glucose challenge; format: ADME, organism-based; settings: in vivo
[4] = Plasma concentration in diabetic db/db mouse at 30 mg/kg administered at 4.5 and 0.5 hrs prior to oral glucose challenge measured 20 mins post second dose
[5] = Half life in diabetic ZDF fa/fa rat at 8 mg/kg administered 4.5 and 0.5 hrs prior to oral glucose challenge; format: ADME, organism-based; settings: in vivo
[6] = Inhibition of GSK3 in Sprague-Dawley rat primary hepatocytes assessed as assessed as glycogen synthase activation after 30 mins
[7] = molecular target: Glycogen synthase kinase-3 alpha (Homo sapiens, UniProt P49840); test: Inhibition of human GSK3alpha using biotin-CREB peptide substrate after 1 hr by scintillation counting method
[8] = molecular target: Cyclin-dependent kinase 1 (Homo sapiens, UniProt P06493); test: Inhibition of human CDC2 using biotin histone H1 peptide substrate after 1 hr by scintillation counting method
[9] = molecular target: Mitogen-activated protein kinase 1 (Homo sapiens, UniProt P28482); test: Inhibition of human ERK2 using myelin basic protein substrate after 1 hr by scintillation counting method
[10] = molecular target: RAC-alpha serine/threonine-protein kinase (Homo sapiens, UniProt P31749); test: Inhibition of human AKT1/PKB using phospho-AKT peptide substrate after 1 hr by scintillation counting method
Angiopoietin-1 receptor = Angiopoietin-1 receptor (Homo sapiens, UniProt Q02763)
[11] = molecular target: Vascular endothelial growth factor receptor 1 (Homo sapiens, UniProt P17948)
[12] = molecular target: Vascular endothelial growth factor receptor 2 (Homo sapiens, UniProt P35968)
[13] = molecular target: Fibroblast growth factor receptor 1 (Homo sapiens, UniProt P11362)
[14] = molecular target: Insulin-like growth factor 1 receptor (Homo sapiens, UniProt P08069)
Insulin receptor = Insulin receptor (Homo sapiens, UniProt P06213); test: Inhibition of human insulin receptor tyrosine kinase after 1 hr by scintillation counting method
[15] = molecular target: T1, Serine/threonine-protein kinase Chk1 (Homo sapiens, UniProt O14757); test: Inhibition of human CHK1 using biotin-CDC25 peptide substrate after 1 hr by scintillation counting method
T1 sequence (O14757 whole entry): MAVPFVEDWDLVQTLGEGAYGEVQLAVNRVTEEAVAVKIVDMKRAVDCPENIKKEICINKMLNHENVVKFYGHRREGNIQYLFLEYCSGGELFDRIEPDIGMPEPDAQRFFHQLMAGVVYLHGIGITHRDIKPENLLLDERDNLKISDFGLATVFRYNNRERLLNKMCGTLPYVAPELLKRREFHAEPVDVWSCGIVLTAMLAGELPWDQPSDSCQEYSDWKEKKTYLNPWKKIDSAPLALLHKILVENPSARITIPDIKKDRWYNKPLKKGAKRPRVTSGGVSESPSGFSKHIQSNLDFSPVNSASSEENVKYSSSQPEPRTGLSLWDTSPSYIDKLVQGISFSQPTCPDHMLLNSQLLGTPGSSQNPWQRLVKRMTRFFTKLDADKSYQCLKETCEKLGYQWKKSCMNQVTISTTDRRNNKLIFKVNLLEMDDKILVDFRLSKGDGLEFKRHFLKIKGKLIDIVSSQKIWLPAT

[16] = molecular target: Casein kinase I isoform epsilon (Homo sapiens, UniProt P49674); test: Inhibition of human CK1epsilon using biotin peptide substrate after 1 hr by scintillation counting method
[17] = Inhibition of human DNA-dependent protein kinase using PI as substrate after 1 hr by scintillation counting method
[18] = Inhibition of human phosphatidylinositol (PI) 3-kinase using PI as substrate after 1 hr by scintillation counting method
[19] = molecular target: Glycogen synthase kinase-3 beta (Homo sapiens, UniProt P49841); test: Inhibition of human GSK3beta using biotin-CREB peptide substrate after 1 hr by scintillation counting method
[20] = Stability in rat liver microsomes assessed as half life; format: ADME, microsome
[21] = Stability in dog liver microsomes assessed as half life; format: ADME, Canis lupus familiaris, microsome
[22] = Stability in human liver microsomes assessed as half life; format: ADME, microsome

Cyclin-dependent kinase 1, sequence (P06493 whole entry): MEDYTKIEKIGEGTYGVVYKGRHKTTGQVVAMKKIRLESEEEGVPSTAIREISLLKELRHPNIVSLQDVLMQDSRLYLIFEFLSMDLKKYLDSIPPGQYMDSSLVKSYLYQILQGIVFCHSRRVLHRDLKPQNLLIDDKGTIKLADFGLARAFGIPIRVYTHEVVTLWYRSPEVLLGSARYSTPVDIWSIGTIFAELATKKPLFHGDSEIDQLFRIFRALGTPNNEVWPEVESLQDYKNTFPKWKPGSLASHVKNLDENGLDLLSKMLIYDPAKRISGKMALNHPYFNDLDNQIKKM
Fibroblast growth factor receptor 1, sequence (P11362 whole entry): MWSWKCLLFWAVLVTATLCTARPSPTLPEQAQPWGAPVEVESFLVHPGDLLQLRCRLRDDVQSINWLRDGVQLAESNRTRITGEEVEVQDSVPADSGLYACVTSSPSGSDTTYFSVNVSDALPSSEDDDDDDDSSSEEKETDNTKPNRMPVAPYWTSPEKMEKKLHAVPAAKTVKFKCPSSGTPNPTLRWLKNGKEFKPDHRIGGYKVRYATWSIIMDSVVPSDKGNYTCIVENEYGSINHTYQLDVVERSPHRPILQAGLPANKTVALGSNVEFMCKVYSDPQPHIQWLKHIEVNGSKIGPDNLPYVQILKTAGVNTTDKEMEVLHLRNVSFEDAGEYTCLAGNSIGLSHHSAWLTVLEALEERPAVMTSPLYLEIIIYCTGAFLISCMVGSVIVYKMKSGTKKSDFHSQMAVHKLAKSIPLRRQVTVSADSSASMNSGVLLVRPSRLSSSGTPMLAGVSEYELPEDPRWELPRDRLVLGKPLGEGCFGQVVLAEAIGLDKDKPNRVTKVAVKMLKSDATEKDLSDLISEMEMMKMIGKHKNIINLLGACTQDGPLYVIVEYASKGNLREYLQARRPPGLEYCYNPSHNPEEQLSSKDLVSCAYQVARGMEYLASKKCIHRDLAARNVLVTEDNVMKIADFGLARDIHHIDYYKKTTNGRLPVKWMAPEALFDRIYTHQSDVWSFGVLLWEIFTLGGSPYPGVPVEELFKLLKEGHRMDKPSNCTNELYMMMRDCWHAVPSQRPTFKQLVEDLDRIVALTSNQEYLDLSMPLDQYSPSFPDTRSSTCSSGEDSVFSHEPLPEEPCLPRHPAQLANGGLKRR
Vascular endothelial growth factor receptor 2, sequence (P35968 whole entry): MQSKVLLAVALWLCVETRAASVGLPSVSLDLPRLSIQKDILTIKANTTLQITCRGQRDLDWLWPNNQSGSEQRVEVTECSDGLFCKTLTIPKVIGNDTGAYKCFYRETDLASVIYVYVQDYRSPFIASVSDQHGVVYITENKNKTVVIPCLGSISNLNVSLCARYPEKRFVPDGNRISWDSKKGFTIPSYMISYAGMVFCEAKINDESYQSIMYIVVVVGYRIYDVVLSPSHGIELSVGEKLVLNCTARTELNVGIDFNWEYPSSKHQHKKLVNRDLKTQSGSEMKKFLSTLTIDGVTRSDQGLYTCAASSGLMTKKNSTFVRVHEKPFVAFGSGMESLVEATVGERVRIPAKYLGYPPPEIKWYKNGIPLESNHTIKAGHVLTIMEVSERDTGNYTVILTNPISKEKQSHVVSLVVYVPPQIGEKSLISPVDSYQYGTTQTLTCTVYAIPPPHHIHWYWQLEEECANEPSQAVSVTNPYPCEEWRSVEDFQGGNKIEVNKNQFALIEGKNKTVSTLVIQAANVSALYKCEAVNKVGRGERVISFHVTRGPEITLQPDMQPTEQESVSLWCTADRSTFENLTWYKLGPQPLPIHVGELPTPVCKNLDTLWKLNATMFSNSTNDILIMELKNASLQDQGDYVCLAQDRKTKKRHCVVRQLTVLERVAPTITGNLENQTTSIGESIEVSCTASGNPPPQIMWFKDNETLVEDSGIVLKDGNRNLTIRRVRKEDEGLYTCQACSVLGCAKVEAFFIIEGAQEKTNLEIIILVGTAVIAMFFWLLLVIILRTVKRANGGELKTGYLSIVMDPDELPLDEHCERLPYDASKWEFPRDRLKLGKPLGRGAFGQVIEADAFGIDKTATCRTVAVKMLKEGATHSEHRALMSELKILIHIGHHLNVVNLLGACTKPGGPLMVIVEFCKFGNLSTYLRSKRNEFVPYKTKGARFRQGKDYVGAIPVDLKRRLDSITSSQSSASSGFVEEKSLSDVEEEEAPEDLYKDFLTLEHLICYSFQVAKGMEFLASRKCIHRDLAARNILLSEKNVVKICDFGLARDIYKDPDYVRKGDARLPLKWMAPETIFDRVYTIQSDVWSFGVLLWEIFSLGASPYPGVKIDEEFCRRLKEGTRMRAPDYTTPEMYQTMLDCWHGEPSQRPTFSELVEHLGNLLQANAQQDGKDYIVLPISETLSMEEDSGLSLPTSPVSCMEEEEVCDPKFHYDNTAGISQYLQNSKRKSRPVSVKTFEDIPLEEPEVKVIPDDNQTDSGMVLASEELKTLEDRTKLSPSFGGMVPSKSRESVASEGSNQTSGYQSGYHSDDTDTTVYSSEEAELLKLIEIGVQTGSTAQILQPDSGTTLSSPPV
Glycogen synthase kinase-3 beta, sequence (P49841 whole entry): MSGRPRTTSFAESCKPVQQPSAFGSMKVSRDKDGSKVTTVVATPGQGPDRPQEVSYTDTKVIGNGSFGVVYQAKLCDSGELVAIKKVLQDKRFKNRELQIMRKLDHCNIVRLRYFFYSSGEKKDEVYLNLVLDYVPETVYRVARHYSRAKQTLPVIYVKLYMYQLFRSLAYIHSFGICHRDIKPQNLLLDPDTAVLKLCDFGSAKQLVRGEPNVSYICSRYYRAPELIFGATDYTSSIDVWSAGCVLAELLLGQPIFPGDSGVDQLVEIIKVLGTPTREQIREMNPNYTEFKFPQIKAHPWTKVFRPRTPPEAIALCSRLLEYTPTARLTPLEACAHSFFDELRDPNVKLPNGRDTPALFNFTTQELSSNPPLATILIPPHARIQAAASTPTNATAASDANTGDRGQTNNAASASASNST
Insulin-like growth factor 1 receptor, sequence (P08069 31-736 limits assumed): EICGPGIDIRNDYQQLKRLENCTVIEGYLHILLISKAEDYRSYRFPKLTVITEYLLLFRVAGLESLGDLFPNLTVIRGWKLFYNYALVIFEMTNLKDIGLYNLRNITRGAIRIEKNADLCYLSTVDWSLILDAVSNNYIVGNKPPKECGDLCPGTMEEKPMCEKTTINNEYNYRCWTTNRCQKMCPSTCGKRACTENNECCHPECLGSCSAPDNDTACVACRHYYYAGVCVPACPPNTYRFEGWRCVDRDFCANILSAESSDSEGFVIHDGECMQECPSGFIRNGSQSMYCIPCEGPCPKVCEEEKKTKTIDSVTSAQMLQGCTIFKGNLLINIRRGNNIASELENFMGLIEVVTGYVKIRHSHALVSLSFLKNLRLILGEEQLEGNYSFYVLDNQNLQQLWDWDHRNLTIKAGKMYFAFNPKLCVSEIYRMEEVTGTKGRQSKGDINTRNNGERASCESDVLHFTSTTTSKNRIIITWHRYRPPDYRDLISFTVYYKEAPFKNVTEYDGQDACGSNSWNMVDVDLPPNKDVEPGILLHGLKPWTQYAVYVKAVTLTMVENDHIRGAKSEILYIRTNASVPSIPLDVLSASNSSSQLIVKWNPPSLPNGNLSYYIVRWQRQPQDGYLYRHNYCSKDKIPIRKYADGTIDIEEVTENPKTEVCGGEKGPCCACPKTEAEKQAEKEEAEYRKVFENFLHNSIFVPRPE
Insulin-like growth factor 1 receptor, sequence (P08069 741-1367 limits assumed): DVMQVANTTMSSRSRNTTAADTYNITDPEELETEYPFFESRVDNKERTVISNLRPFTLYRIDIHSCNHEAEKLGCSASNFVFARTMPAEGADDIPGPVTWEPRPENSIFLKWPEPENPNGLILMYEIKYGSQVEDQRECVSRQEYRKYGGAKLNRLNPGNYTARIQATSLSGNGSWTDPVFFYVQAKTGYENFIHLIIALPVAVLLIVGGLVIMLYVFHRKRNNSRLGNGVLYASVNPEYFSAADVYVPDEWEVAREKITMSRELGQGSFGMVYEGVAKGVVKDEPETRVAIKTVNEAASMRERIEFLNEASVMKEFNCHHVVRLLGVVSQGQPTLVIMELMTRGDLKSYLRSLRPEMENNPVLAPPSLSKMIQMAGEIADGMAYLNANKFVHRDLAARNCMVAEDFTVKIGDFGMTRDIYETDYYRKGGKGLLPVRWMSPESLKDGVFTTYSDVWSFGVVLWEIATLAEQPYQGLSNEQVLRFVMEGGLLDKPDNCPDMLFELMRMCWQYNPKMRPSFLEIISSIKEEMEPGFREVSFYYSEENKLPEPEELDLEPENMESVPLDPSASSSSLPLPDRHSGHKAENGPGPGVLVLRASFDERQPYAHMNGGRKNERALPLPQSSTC
Glycogen synthase kinase-3 alpha, sequence (P49840 whole entry): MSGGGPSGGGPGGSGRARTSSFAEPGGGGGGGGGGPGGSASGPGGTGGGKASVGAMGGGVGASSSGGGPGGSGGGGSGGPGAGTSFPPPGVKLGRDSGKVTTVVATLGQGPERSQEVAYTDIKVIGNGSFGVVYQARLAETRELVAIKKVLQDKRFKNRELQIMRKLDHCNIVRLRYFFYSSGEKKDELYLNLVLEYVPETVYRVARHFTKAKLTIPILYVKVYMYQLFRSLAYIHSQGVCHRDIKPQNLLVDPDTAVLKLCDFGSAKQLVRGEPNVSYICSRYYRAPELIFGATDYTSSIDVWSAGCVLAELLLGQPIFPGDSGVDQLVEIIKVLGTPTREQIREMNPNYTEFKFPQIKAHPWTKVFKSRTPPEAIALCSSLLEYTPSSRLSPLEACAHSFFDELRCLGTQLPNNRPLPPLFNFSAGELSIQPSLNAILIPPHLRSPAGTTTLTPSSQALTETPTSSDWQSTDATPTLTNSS

| SMILES | IC50 [1] [nM] | EC50 [2] [nM] | Activity (Rattus norvegicus) [%] | bioavailability [3] [%] | concentration at 20 min ([4]; plasma) [ng/mL] | half-life [5] [min] | half-life [20] [min] | half-life [21] [min] | also measured |
| --- | --- | --- | --- | --- | --- | --- | --- | --- | --- |
| Cc1c[nH]c(-c2cnc(NCCNc3ccc([N+](=O)[O-])c(N)n3)nc2-c2ccc(Cl)cc2Cl)n1 | 2 | 120 | 24 | 7 | 10000 | 58 | – | – | – |
| Nc1nc(NCCNc2ncc(-n3ccnc3)c(-c3ccc(Cl)cc3Cl)n2)ccc1[N+](=O)[O-] | 1 | 80 | – | – | – | – | – | – | EC50 [6]: 100 nM; IC50 [7]: 7 nM; IC50 [8]: 4 µM; IC50 [9]: > 10 µM; IC50 [10]: > 5 µM; IC50 (Angiopoietin-1 receptor): > 5 µM; IC50 [11]: > 5 µM; IC50 [12]: > 2000 nM; IC50 [13]: > 1000 nM; IC50 [14]: > 2000 nM; IC50 (Insulin receptor): > 2000 nM; IC50 [15]: > 10 µM; IC50 [16]: > 5 µM; IC50 [17]: > 10 µM; IC50 [18]: > 5 µM; concentration at 20 min ([4]; in vivo): 7000 ng/mL; IC50 [19]: 0.6 nM |
| O=[N+]([O-])c1ccc(NCCNc2ncc(-c3ncc[nH]3)c(-c3ccc(Cl)cc3Cl)n2)nc1 | 4 | 370 | 29 | 33 | 97000 | 143 | > 30 | > 30 | – |
| N#Cc1ccc(NCCNc2ncc(-c3ncc[nH]3)c(-c3ccc(Cl)cc3Cl)n2)nc1 | 4 | 510 | 18 | 21 | 29000 | 52 | > 30 | > 30 | half-life [22]: 33 min |
